Active and inactive are the calls of the source. The calls are words filed in the database; no cut-off is given here.
Experiments:
P3HR-1 [1] = assay: Cytotoxicity against human P3HR1 cells assessed as decrease in cell viability at 10 uM after 2 days by trypan blue staining-based light microscopic method; conditions: p3hr-1, 48 h
Summary of the method: (§1)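 EBV-positive Burkitt's lymphoma P3HR-1 (clone 16) cells were grown in RPMI 1640 with 10% FBS, streptomycin and penicillin. They were exposed to the compounds, and viable cells were counted by Trypan blue exclusion under a light microscope 2 days post-treatment. Viability was expressed relative to untreated control cells, and CC50 was fitted from dose-response curves.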

Human gammaherpesvirus 4 = assay: Inhibition of TPA/sodium butyrate-induced EBV lytic DNA replication in human P3HR1 cells incubated for 48 hrs post TPA/sodium butyrate induction by real-time PCR method; type: functional, cell-based; conditions: for IC50: human gammaherpesvirus 4, P3HR-1, 48 h
Summary of the method: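 P3HR-1 cells were induced with TPA (20 ng/mL) plus sodium butyrate (0.3 mM) and given varied compound concentrations 3 h later. Total cellular DNA was purified 48 h postinduction. EBV DNA content was taken as (induced − noninduced) over the same difference in untreated cells, and IC50 was derived from the dose-response curve.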

[2] = (§2) Cytotoxicity against human P3HR1 cells assessed as decrease in cell viability after 2 days by trypan blue staining-based light microscopic method; set-up: species or system P3HR-1; conditions: P3HR1 cells; summary of the method: as §1
[3] = Selectivity index, ratio of CC50 for human P3HR1 cells to IC50 for TPA/sodium butyrate-induced EBV lytic DNA replication
Summary of the method: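 SI = CC50/IC50. CC50 came from Trypan blue viability counts 2 days after treatment. IC50 came from EBV DNA content 48 h after TPA/butyrate induction of P3HR-1 cells, with compound added at 3 h.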

P3HR-1 [4] = assay: as §2; conditions: p3hr-1, 48 h; summary of the method: as §1

Row | Structure (SMILES) | IC50 (Human gammaherpesvirus 4) | CC50 at 48 h [2] | Ratio CC50/IC50 [3] | inhibition (Human gammaherpesvirus 4) | other results
1 | C=CC(C)(C)c1cc2cc3c(cc2oc1=O)O[C@@H](C(C)(C)OC(=O)CCl)C3 |  |  |  |  | Activity (P3HR-1 [1]): Toxic
2 | C=CC(C)(C)c1cc2cc3c(cc2oc1=O)O[C@@H](C(C)(C)OC(=O)OCCc1ccc(CC)cn1)C3 | 1.5 µM | 1200 µM | 801 |  | 
3 | C=CC(C)(C)c1cc2cc3c(cc2oc1=O)O[C@@H](C(C)(C)OC(=O)OCCc1ccncc1)C3 | 0.32 µM | 67.6 µM | 211 |  | 
4 | C=CC(C)(C)c1cc2cc3c(cc2oc1=O)O[C@@H](C(C)(C)OC(=O)OCCN1C(=O)c2ccccc2C1=O)C3 | 0.83 µM | > 100 µM | >120 |  | 
5 | C=CC(C)(C)c1cc2cc3c(cc2oc1=O)O[C@@H](C(C)(C)OC(=O)NCCN)C3 |  |  |  | Active | 
6 | C=CC(C)(C)c1cc2cc3c(cc2oc1=O)O[C@@H](C(C)(C)OC(=O)CNCC)C3 |  |  | <3 | Active | Activity (P3HR-1 [4]): Toxic
7 | C=CC(C)(C)c1cc2cc3c(cc2oc1=O)O[C@@H](C(C)(C)OC(C)=O)C3 | 13.8 µM | > 140 µM | >10 |  | 
8 | C=CC(C)(C)c1cc2cc3c(cc2oc1=O)O[C@@H](C(C)(C)OC(=O)NCCCCN)C3 |  |  |  | Active | 
9 | C=CC(C)(C)c1cc2cc3c(cc2oc1=O)O[C@@H](C(C)(C)OC(=O)CNCC1CCCO1)C3 (stereo partly drawn) |  |  |  | Active | 
10 | C=CC(C)(C)c1cc2cc3c(cc2oc1=O)O[C@@H](C(C)(C)OC(=O)CNC)C3 |  |  | <3 | Active | Activity (P3HR-1 [4]): Toxic
11 | C=CC(C)(C)c1cc2cc3c(cc2oc1=O)O[C@@H](C(C)(C)O)C3 | 69.9 µM |  |  |  | 
12 | C=CC(C)(C)c1cc2cc3c(cc2oc1=O)O[C@H](C(C)(C)OC(C)=O)C3 | 7 µM | > 150 µM | >21 |  | 
13 | C=CC(C)(C)c1cc2cc3c(cc2oc1=O)O[C@@H](C(C)(C)OC(=O)NCCO)C3 |  |  |  | Active | 
14 | C=CC(C)(C)c1cc2cc3c(cc2oc1=O)O[C@@H](C(C)(C)OC(=O)NCCOC(C)=O)C3 |  |  |  | Active | 
15 | C=CC(C)(C)c1cc2cc3c(cc2oc1=O)O[C@@H](C(C)(C)OC(=O)NCCc1ccc(F)cc1)C3 | 1.4 µM |  |  |  | 
16 | C=CC(C)(C)c1cc2cc3c(cc2oc1=O)O[C@@H](C(C)(C)OC(=O)OCCc1ccccc1)C3 |  |  |  | inactive | Activity (P3HR-1 [4]): Toxic
17 | C=CC(C)(C)c1cc2cc3c(cc2oc1=O)O[C@@H](C(C)(C)OC(=O)OCCc1ccccn1)C3 | 6.2 µM | 42.7 µM | 7 |  | 
18 | C=CC(C)(C)c1cc2cc3c(cc2oc1=O)O[C@@H](C(C)(C)OC(=O)OCc1ccccn1)C3 |  |  |  | Active | 
19 | C=CC(C)(C)c1cc2cc3c(cc2oc1=O)O[C@@H](C(C)(C)OC(=O)CNCCc1ccc(F)cc1)C3 | 0.76 µM | 42.6 µM | 56 |  | 
20 | C=CC(C)(C)c1cc2cc3c(cc2oc1=O)O[C@@H](C(C)(C)OC(=O)CNCc1ccco1)C3 |  |  |  | Active | 
21 | C=CC(C)(C)c1cc2cc3c(cc2oc1=O)O[C@@H](C(C)(C)OC(=O)C=C(C)C)C3 | 2.1 µM | > 100 µM | >47 |  | 
22 | C=CC(C)(C)c1cc2cc3c(cc2oc1=O)O[C@@H](C(C)(C)OC(=O)CNCCCC)C3 |  |  | <3 | Active | Activity (P3HR-1 [4]): Toxic
23 | C=CC(C)(C)c1cc2cc3c(cc2oc1=O)O[C@@H](C(C)(C)OC(=O)CNC1CCCC1)C3 | 2 µM | 40.8 µM | > 20 |  | 
24 | C=CC(C)(C)c1cc2cc3c(cc2oc1=O)OC(C(C)(C)OC(=O)OCCc1scnc1C)C3 (stereo not drawn) |  |  |  | Active | 
25 | C=CC(C)(C)c1cc2cc3c(cc2oc1=O)O[C@@H](C(C)(C)OC(=O)NCCC#N)C3 |  |  |  | Active | 
26 | C=CC(C)(C)c1cc2cc3c(cc2oc1=O)O[C@@H](C(C)(C)OC(=O)c1ccccc1)C3 | 4.5 µM | 370 µM | 83 |  | 

Reference: ChEMBL document CHEMBL4004812, “Semisynthesis of (-)-Rutamarin Derivatives and Their Inhibitory Activity on Epstein-Barr Virus Lytic Replication” (J Nat Prod, 2017)
